Experimental data reported in ChEMBL document CHEMBL4425103, “Diving into the Water: Inducible Binding Conformations for BRD4, TAF1(2), BRD9, and CECR2 Bromodomains” (J Med Chem, 2016).

Key:
[1] = molecular target: T1, Transcription initiation factor TFIID subunit 1 (Homo sapiens, UniProt P21675); experiment: Inhibition of recombinant His-tagged TAF1 isoform-2 (unknown origin) using biotinylated ligand incubated for 10 mins by TR-FRET assay
[2] = molecular target: T2, Bromodomain-containing protein 4 (Homo sapiens, UniProt O60885); experiment: Inhibition of recombinant His-tagged BRD4 bromodomain2 (unknown origin) using biotinylated ligand incubated for 10 mins by TR-FRET assay
[3] = molecular target: Chromatin remodeling regulator CECR2 (Homo sapiens, UniProt Q9BXF3); experiment: Inhibition of recombinant His-tagged CECR2 (unknown origin) using biotinylated ligand incubated for 10 mins by TR-FRET assay
[4] = molecular target: T1, Transcription initiation factor TFIID subunit 1; experiment: Inhibition of recombinant His-tagged TAF1 isoform-1 (unknown origin) using biotinylated ligand incubated for 10 mins by TR-FRET assay
[5] = molecular target: T2, Bromodomain-containing protein 4; experiment: Inhibition of recombinant His-tagged BRD4 bromodomain1 (unknown origin) using biotinylated ligand incubated for 10 mins by TR-FRET assay
CREB-binding protein = CREB-binding protein (Homo sapiens, UniProt Q92793); experiment: Displacement of biotinylated JQ1 analog from recombinant His-tagged CBP (unknown origin) incubated for 10 mins by TR-FRET assay
[6] = molecular target: T3, Bromodomain-containing protein 9 (Homo sapiens, UniProt Q9H8M2); experiment: Displacement of biotinylated JQ1 analog from recombinant His-tagged BRD9 (unknown origin) incubated for 10 mins by TR-FRET assay
T3 sequence (Q9H8M2 whole entry): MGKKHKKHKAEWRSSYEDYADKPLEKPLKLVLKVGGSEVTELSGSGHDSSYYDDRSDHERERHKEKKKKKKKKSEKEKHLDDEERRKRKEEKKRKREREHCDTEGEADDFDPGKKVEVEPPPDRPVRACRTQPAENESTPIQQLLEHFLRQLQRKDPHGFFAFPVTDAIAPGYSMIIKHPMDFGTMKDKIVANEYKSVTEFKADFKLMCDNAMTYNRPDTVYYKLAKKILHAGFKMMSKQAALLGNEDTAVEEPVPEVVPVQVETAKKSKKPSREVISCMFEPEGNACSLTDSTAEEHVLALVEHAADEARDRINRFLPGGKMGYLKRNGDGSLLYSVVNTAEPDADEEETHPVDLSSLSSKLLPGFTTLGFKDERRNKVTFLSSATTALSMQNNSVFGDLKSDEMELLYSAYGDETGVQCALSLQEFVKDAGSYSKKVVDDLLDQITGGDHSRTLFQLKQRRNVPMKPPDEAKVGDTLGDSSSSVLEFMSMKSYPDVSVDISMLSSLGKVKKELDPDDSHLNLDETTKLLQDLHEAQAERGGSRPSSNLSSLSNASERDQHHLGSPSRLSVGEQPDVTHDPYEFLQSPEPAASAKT

Peregrin = molecular target: T4, Peregrin (Homo sapiens, UniProt P55201); experiment: Displacement of biotinylated JQ1 analog from recombinant His-tagged BRPF1 (unknown origin) incubated for 10 mins by TR-FRET assay
T4 sequence (P55201 whole entry): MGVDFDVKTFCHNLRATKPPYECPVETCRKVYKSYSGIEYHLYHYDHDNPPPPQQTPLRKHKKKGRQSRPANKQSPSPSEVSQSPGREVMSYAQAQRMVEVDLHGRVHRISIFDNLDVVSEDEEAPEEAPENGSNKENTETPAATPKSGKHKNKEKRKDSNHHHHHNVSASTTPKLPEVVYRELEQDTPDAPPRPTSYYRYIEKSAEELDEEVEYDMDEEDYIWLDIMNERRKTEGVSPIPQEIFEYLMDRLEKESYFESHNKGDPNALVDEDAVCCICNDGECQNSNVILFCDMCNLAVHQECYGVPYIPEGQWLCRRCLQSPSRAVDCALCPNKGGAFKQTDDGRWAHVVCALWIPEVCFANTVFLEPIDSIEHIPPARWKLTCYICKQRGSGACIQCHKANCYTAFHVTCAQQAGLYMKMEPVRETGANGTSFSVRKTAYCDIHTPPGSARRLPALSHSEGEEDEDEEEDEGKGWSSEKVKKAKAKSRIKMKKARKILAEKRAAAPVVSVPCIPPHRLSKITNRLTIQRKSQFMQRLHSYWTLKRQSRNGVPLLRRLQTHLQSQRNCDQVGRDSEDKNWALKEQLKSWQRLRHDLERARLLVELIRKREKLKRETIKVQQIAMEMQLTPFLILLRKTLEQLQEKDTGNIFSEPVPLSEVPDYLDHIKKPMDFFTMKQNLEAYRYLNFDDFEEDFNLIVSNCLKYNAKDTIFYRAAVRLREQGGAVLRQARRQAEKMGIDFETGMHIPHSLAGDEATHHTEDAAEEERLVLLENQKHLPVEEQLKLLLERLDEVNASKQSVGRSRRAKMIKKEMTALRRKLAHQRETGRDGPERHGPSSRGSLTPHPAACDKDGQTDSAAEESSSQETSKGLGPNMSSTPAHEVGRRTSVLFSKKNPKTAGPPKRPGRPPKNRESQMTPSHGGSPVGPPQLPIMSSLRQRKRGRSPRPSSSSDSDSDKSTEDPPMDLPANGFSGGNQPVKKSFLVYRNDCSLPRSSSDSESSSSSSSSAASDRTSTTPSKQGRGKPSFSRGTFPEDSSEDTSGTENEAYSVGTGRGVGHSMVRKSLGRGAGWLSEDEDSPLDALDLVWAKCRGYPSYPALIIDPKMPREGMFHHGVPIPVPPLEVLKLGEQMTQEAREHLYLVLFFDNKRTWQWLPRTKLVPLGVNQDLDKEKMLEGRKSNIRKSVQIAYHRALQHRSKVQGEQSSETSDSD
Method in brief: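 Bromodomain, then biotinylated ligand, each added with 10 min incubation. Anti-His europium (0.2 nM) plus streptavidin-APC followed for 40 min. 10-point titrations in duplicate, at least 2 independent runs.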

T1 sequence (P21675 whole entry, canonical isoform): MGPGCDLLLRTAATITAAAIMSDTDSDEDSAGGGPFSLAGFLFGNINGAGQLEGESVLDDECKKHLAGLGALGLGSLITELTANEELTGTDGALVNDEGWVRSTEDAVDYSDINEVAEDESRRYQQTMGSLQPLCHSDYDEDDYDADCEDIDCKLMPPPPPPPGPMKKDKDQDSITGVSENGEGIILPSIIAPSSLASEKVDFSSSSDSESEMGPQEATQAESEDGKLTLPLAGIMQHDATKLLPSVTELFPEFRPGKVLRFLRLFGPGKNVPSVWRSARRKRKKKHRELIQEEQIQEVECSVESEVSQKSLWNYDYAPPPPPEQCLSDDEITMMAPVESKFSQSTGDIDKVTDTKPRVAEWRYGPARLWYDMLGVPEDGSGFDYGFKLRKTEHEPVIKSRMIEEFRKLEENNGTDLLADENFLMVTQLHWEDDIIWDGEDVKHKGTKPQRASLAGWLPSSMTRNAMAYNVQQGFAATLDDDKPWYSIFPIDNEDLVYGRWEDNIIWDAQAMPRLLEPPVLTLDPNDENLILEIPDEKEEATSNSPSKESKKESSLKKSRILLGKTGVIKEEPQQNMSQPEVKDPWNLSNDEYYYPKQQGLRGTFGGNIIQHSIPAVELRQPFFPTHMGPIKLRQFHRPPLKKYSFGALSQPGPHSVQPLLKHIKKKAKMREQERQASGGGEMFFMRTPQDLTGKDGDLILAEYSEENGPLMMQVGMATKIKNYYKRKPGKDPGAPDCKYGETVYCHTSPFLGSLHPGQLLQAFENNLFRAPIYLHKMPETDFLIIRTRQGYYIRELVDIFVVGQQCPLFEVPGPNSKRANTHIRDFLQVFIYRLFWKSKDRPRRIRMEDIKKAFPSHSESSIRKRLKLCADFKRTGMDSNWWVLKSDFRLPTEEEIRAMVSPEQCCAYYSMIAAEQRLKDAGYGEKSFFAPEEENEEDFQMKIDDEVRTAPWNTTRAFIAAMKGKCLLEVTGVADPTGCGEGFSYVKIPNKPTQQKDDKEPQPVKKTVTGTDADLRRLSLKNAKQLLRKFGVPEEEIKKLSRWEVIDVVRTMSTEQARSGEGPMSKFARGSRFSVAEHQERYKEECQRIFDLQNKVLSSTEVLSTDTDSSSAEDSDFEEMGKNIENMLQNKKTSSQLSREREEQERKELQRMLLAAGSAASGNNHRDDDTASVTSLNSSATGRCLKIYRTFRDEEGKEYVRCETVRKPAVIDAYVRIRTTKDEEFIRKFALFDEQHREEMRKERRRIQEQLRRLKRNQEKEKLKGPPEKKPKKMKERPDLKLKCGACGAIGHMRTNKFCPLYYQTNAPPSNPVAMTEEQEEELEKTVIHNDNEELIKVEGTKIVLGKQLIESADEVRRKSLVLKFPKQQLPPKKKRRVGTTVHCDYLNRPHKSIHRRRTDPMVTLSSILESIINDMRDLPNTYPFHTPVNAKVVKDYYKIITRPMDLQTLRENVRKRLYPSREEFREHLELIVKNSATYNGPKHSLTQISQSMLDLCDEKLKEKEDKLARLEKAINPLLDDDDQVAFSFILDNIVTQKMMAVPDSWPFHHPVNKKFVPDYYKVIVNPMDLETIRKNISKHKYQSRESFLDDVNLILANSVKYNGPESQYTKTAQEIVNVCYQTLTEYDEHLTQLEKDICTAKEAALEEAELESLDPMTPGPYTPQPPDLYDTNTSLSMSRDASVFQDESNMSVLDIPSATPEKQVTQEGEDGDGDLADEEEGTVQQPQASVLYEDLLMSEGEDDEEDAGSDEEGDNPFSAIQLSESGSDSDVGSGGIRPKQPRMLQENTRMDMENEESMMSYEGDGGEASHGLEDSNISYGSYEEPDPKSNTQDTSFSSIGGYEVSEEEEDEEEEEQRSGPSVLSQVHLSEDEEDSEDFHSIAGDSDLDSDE
Sequence of CREB-binding protein (Q92793 whole entry): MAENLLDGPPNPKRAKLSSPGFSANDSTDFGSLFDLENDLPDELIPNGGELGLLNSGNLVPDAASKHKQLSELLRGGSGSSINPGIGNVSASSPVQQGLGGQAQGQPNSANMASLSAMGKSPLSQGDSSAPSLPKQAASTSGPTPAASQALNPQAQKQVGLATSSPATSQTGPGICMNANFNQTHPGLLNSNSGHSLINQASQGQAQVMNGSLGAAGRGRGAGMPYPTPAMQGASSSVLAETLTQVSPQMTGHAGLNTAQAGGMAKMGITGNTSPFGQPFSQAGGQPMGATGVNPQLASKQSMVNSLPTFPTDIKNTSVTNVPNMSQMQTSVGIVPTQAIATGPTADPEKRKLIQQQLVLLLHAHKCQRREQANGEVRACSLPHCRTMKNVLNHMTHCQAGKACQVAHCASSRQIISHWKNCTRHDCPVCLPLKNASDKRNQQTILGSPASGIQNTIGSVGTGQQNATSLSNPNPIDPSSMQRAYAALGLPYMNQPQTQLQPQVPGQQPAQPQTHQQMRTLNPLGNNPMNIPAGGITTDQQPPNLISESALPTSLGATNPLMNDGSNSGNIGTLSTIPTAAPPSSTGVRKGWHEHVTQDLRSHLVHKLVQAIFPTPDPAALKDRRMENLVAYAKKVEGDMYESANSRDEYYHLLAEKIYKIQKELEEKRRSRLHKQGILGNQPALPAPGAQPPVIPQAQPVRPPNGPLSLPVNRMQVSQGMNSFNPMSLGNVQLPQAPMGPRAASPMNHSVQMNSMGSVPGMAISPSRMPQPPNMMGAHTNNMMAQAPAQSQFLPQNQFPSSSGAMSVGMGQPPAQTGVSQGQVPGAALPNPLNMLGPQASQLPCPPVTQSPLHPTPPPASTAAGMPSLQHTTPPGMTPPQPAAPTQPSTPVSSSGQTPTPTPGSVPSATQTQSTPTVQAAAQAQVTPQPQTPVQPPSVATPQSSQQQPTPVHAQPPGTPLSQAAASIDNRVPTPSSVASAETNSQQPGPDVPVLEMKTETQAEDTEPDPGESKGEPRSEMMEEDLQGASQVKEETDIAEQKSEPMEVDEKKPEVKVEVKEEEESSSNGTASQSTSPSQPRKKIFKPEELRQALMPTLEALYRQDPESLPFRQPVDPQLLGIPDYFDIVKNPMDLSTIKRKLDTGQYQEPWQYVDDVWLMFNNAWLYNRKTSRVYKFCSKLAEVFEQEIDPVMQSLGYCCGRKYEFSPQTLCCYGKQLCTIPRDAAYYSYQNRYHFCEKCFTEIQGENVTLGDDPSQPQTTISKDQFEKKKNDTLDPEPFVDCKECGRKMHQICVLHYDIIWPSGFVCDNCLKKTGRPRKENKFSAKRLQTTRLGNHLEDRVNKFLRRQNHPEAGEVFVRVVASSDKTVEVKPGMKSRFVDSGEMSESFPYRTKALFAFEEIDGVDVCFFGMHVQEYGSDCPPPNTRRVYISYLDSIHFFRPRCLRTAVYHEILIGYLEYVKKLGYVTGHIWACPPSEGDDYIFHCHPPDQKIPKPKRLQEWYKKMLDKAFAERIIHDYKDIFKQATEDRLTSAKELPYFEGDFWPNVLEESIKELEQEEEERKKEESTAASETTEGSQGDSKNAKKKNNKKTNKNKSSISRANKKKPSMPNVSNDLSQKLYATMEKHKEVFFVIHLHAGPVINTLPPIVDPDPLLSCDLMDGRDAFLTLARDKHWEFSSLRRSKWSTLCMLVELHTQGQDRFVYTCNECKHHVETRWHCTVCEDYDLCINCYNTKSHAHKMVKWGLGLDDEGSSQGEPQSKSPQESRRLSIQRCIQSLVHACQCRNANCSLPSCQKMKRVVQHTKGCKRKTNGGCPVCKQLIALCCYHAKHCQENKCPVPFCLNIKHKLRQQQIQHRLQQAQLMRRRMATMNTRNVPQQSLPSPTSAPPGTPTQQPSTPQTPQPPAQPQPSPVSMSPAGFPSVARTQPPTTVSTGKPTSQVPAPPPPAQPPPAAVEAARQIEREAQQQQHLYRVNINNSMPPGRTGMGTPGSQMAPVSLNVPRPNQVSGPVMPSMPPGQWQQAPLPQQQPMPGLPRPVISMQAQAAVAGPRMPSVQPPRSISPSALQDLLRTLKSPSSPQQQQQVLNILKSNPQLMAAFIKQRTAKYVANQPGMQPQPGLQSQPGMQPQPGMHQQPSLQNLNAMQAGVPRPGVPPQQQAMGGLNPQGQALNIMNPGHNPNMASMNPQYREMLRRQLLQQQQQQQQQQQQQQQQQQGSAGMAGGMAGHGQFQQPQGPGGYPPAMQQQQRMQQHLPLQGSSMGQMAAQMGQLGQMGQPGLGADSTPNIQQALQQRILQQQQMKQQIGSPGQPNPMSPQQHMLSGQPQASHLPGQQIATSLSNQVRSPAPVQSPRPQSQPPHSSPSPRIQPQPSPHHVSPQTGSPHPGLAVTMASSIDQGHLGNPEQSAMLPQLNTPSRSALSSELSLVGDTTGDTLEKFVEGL

SMILES | IC50 [1] [µM] | IC50 [2] [µM] | IC50 [3] [µM] | IC50 [4] [µM] | IC50 [5] [µM] | IC50 (CREB-binding protein) [µM] | IC50 [6] [µM] | IC50 (Peregrin) [µM]
Cn1ccc2cc[nH]c2c1=O | 23.7 | 7.5 | 42.8 | 38.9 | 18.4 | 11.8 | 13.7 | 53.8
C/C=C/Cn1cc(-c2cccc(C(=O)N(C)C)c2)c2cc[nH]c2c1=O | – | – | – | – | – | – | – | > 20
C=CCCn1cc(-c2cccc(C(=O)N(C)C)c2)c2cc[nH]c2c1=O | – | – | – | – | – | – | – | > 20
